≈ marks a conversion by molar mass, not a printed value. Where a SMILES comes first, the peptide text is derived from it. [ ]: non-standard residue; d: D form. dOrn = NCCC[C@@H](N)C(=O)O
Experiments:
Type in all cases: functional
Acinetobacter baumannii [1] = test: Antibacterial activity against Acinetobacter baumannii isolate 9383370 measured after 24 hrs by microtiter dilution method; settings: isolate 9383370, 24 h
In short: (§1)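 Broth microdilution in Mueller-Hinton (MH) medium. […] Plates were incubated 24 h at 37 °C. MIC was the lowest peptide concentration that inhibited growth, based on three sets of replicates.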

Acinetobacter baumannii [2] = test: Antibacterial activity against Acinetobacter baumannii isolate 1007660 measured after 24 hrs by microtiter dilution method; settings: isolate 1007660, 24 h; in short: as §1
Acinetobacter baumannii [3] = test: Antibacterial activity against polymyxin B/colistin-resistant Acinetobacter baumannii M89941 measured after 24 hrs by microtiter dilution method; settings: M89941, 24 h; in short: as §1
Acinetobacter baumannii [4] = test: Antibacterial activity against Acinetobacter baumannii isolate 1018887 measured after 24 hrs by microtiter dilution method; settings: isolate 1018887, 24 h; in short: as §1
Acinetobacter baumannii [5] = test: Antibacterial activity against Acinetobacter baumannii isolate 1010282 measured after 24 hrs by microtiter dilution method; settings: isolate 1010282, 24 h; in short: as §1
Acinetobacter baumannii [6] = test: Antibacterial activity against Acinetobacter baumannii isolate 965463 measured after 24 hrs by microtiter dilution method; settings: isolate 965463, 24 h; in short: as §1
Acinetobacter baumannii [7] = test: Antibacterial activity against polymyxin B/colistin-resistant Acinetobacter baumannii M89949 measured after 24 hrs by microtiter dilution method; settings: M89949, 24 h; in short: as §1
Acinetobacter baumannii [8] = test: Antibacterial activity against Acinetobacter baumannii isolate 964304 measured after 24 hrs by microtiter dilution method; settings: isolate 964304, 24 h; in short: as §1
Acinetobacter baumannii [9] = test: Antibacterial activity against Acinetobacter baumannii isolate 1010245 measured after 24 hrs by microtiter dilution method; settings: isolate 1010245, 24 h; in short: as §1
Acinetobacter baumannii [10] = test: Antibacterial activity against Acinetobacter baumannii isolate 1021371 measured after 24 hrs by microtiter dilution method; settings: isolate 1021371, 24 h; in short: as §1
Acinetobacter baumannii [11] = test: Antibacterial activity against Acinetobacter baumannii isolate 963659 measured after 24 hrs by microtiter dilution method; settings: isolate 963659, 24 h; in short: as §1
Acinetobacter baumannii [12] = test: Antibacterial activity against Acinetobacter baumannii isolate 1002956 measured after 24 hrs by microtiter dilution method; settings: isolate 1002956, 24 h; in short: as §1
Acinetobacter baumannii [13] = test: Antibacterial activity against Acinetobacter baumannii 649 measured after 24 hrs by microtiter dilution method; settings: Acinetobacter baumannii, 649, 24 h; in short: as §1
Acinetobacter baumannii [14] = test: Antibacterial activity against Acinetobacter baumannii isolate 963618 measured after 24 hrs by microtiter dilution method; settings: isolate 963618, 24 h; in short: as §1
Acinetobacter baumannii [15] = test: Antibacterial activity against Acinetobacter baumannii isolate 1001611 measured after 24 hrs by microtiter dilution method; settings: isolate 1001611, 24 h; in short: as §1
Acinetobacter baumannii [16] = test: Antibacterial activity against Acinetobacter baumannii isolate 968886 measured after 24 hrs by microtiter dilution method; settings: isolate 968886, 24 h; in short: as §1
Acinetobacter baumannii [17] = test: Antibacterial activity against polymyxin B/colistin-resistant Acinetobacter baumannii M89951 measured after 24 hrs by microtiter dilution method; settings: M89951, 24 h; in short: as §1
Acinetobacter baumannii [18] = test: Antibacterial activity against Acinetobacter baumannii isolate 952654 measured after 24 hrs by microtiter dilution method; settings: isolate 952654, 24 h; in short: as §1
Acinetobacter baumannii [19] = test: Antibacterial activity against Acinetobacter baumannii isolate 1017395 measured after 24 hrs by microtiter dilution method; settings: isolate 1017395, 24 h; in short: as §1
Acinetobacter baumannii [20] = test: Antibacterial activity against Acinetobacter baumannii isolate 977751 measured after 24 hrs by microtiter dilution method; settings: isolate 977751, 24 h; in short: as §1
Acinetobacter baumannii [21] = test: Antibacterial activity against Acinetobacter baumannii isolate 981650 measured after 24 hrs by microtiter dilution method; settings: isolate 981650, 24 h; in short: as §1
Acinetobacter baumannii [22] = test: Antibacterial activity against polymyxin B/colistin-resistant Acinetobacter baumannii M89953 measured after 24 hrs by microtiter dilution method; settings: M89953, 24 h; in short: as §1
Acinetobacter baumannii [23] = test: Antibacterial activity against polymyxin B/colistin-resistant Acinetobacter baumannii M89963 measured after 24 hrs by microtiter dilution method; settings: M89963, 24 h; in short: as §1
Acinetobacter baumannii [24] = test: Antibacterial activity against Acinetobacter baumannii isolate 1035794 measured after 24 hrs by microtiter dilution method; settings: isolate 1035794, 24 h; in short: as §1
Acinetobacter baumannii [25] = test: Antibacterial activity against Acinetobacter baumannii isolate 961997 measured after 24 hrs by microtiter dilution method; settings: isolate 961997, 24 h; in short: as §1
Acinetobacter baumannii [26] = test: Antibacterial activity against polymyxin B/colistin-resistant Acinetobacter baumannii M89952 measured after 24 hrs by microtiter dilution method; settings: M89952, 24 h; in short: as §1
Acinetobacter baumannii [27] = test: Antibacterial activity against Acinetobacter baumannii isolate 1035166 measured after 24 hrs by microtiter dilution method; settings: isolate 1035166, 24 h; in short: as §1

## CC(=O)N[C@H](CCCCN)C(=O)N[C@H](CC(C)C)C(=O)N[C@H](CCCN)C(=O)N[C@H](CO)C(=O)N[C@H](CC(C)C)C(=O)N[C@H](CC(C)C)C(=O)N[C@H](CCCN)C(=O)N[C@@H](C(=O)N[C@H](CC(C)C)C(=O)N[C@H](CO)C(=O)N[C@H](CCCN)C(=O)N[C@H](C)C(=O)N[C@H](C)C(=O)N[C@H](C)C(=O)N[C@H](C)C(=O)N[C@H](C)C(=O)N[C@H](CC(C)C)C(=O)N[C@H](CCCN)C(=O)N[C@@H](C(=O)N[C@H](CC(C)C)C(=O)N[C@H](CC(C)C)C(=O)N[C@H](CCCN)C(=O)N[C@H](C)C(=O)N[C@H](CC(C)C)C(=O)N[C@H](CO)C(=O)N[C@H](CCCN)C(N)=O)[C@H](C)O)[C@H](C)O (Ac-[dK][dL][dOrn][dS][dL][dL][dOrn][dT][dL][dS][dOrn][dA][dA][dA][dA][dA][dL][dOrn][dT][dL][dL][dOrn][dA][dL][dS][dOrn]-NH2)
Acinetobacter baumannii [1]
  MIC: 3 µM (≈ 8 µg/mL)
Acinetobacter baumannii [2]
  MIC: 1.5 µM (≈ 4 µg/mL)
Acinetobacter baumannii [3]
  MIC: 2.9 µM (≈ 7.74 µg/mL)
Acinetobacter baumannii [4]
  MIC: 3 µM (≈ 8 µg/mL)
Acinetobacter baumannii [5]
  MIC: 1.5 µM (≈ 4 µg/mL)
Acinetobacter baumannii [6]
  MIC: 3 µM (≈ 8 µg/mL)
Acinetobacter baumannii [7]
  MIC: 2.9 µM (≈ 7.74 µg/mL)
Acinetobacter baumannii [8]
  MIC: 1.5 µM (≈ 4 µg/mL)
Acinetobacter baumannii [9]
  MIC: 1.5 µM (≈ 4 µg/mL)
Acinetobacter baumannii [10]
  MIC: 1.5 µM (≈ 4 µg/mL)
Acinetobacter baumannii [11]
  MIC: 0.7 µM (≈ 1.87 µg/mL)
Acinetobacter baumannii [12]
  MIC: 1.5 µM (≈ 4 µg/mL)
Acinetobacter baumannii [13]
  MIC: 1.5 µM (≈ 4 µg/mL)
Acinetobacter baumannii [14]
  MIC: 1.5 µM (≈ 4 µg/mL)
Acinetobacter baumannii [15]
  MIC: 1.5 µM (≈ 4 µg/mL)
Acinetobacter baumannii [16]
  MIC: 3 µM (≈ 8 µg/mL)
Acinetobacter baumannii [17]
  MIC: 1.5 µM (≈ 4 µg/mL)
Acinetobacter baumannii [18]
  MIC: 1.5 µM (≈ 4 µg/mL)
Acinetobacter baumannii [19]
  MIC: 3 µM (≈ 8 µg/mL)
Acinetobacter baumannii [20]
  MIC: 6 µM (≈ 16 µg/mL)
Acinetobacter baumannii [21]
  MIC: 1.5 µM (≈ 4 µg/mL)
Acinetobacter baumannii [22]
  MIC: 1.5 µM (≈ 4 µg/mL)
Acinetobacter baumannii [23]
  MIC: 2.9 µM (≈ 7.74 µg/mL)
Acinetobacter baumannii [24]
  MIC: 3 µM (≈ 8 µg/mL)
Acinetobacter baumannii [25]
  MIC: 1.5 µM (≈ 4 µg/mL)
Acinetobacter baumannii [26]
  MIC: 1.5 µM (≈ 4 µg/mL)
Acinetobacter baumannii [27]
  MIC: 1.5 µM (≈ 4 µg/mL)

— ChEMBL document CHEMBL4339192, “De Novo Designed Amphipathic α-Helical Antimicrobial Peptides Incorporating Dab and Dap Residues on the Polar Face To Treat the Gram-Negative Pathogen, Acinetobacter baumannii” (J Med Chem, 2019)
